{"source": "paper PMC4931877", "about": "(The Journal of Pharmacology and Experimental Therapeutics, 2016)", "key": {"brain Aβ42": {"tested_on": "brain Aβ42", "design": "species or system human", "details": "single 900-mg dose"}, "CSF Aβ peptides [1]": {"tested_on": "CSF Aβ peptides", "test": "SAD study pharmacodynamic effects on CSF Aβ peptides", "assay_type": "in vivo, human", "outline": "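After a single oral dose, CSF was drawn by lumbar cannulation at −1 to 24 h postdose, with predose samples taken at 7–10 AM, and stored at −80°C in polypropylene. Aβ38/40/42 and total Aβ were measured by MSD immunoassay and Aβ37 by 6E10 sandwich immunoassay, in duplicate. Other Aβ fragments were measured by LC-MS/MS (LLOQ 30 pg/ml).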"}, "[2]": {"tested_on": "brain and CSF Aβ42 and Aβ40", "details": "rats; ref Toyn et al., 2016; cited from earlier work"}, "[3]": {"tested_on": "plasma Aβ40, Aβ42, and total Aβ", "test": "MAD study pharmacodynamic effects on plasma Aβ", "assay_type": "in vivo, human", "outline": "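Healthy volunteers were dosed once daily at 50, 100 or 200 mg for up to 28 days. EDTA plasma was stored at −80°C. Aβ40 and Aβ42 were measured by Luminex duplex immunoassay (LLOQ 30 and 3 pg/ml) and total Aβ by MSD (LLOQ 50 pg/ml), in duplicate. Values are % change from baseline, analysed by repeated-measures ANCOVA.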"}, "CSF Aβ peptides [4]": {"tested_on": "CSF Aβ peptides", "test": "MAD study pharmacodynamic effects on CSF Aβ peptides", "assay_type": "in vivo, human"}, "UGT1A1": {"biological_target": "T1, UGT1A1 (Homo sapiens, UniProt P22309)", "T1 sequence (P22309 26-533)": "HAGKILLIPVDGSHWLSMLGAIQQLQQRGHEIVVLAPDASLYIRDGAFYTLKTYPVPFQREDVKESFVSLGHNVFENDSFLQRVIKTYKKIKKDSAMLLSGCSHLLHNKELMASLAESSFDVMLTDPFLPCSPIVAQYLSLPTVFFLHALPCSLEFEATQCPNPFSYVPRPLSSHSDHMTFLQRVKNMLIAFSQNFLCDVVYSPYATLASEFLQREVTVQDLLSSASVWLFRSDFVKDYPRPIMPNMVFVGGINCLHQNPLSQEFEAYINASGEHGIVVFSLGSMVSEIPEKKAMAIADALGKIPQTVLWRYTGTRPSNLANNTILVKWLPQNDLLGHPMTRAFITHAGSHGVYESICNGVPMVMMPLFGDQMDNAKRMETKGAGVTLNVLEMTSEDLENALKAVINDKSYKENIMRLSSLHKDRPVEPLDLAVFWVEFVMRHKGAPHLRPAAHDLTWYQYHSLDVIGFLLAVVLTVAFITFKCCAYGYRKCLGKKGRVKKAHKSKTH", "test": "UGT1A1 inhibition", "assay_type": "biochemical"}, "[5]": {"test": "SAD study plasma pharmacokinetics", "assay_type": "in vivo, human", "details": "for Cmax / AUC(0-t) / AUC(0-inf) / half-life: human, plasma, oral; for Cmax: Cmax GM (CV%); for AUC(0-t): AUC0–t GM (CV%); for AUC(0-inf): AUC0–∞ GM (CV%)", "outline": "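Young subjects (8 per panel, 3:1 active:placebo) received single oral 10–1200 mg doses as solution or capsule; elderly subjects received 900 mg. Panel 4 was dosed fasted, after a high-fat meal, or 2 h after 40 mg famotidine. Plasma drug was measured by validated LC-MS/MS with noncompartmental analysis.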"}, "[6]": {"details": "SAD panel 4, 2 hours after 40 mg famotidine"}, "[7]": {"details": "both, 300 mg, SAD panel 4, 300 mg, fasted"}, "[8]": {"details": "both, 900 mg, SAD panel 8, 900 mg, elderly"}}, "data": [{"molecule": "CNc1nc(Nc2ccc(-n3cnc(C)n3)c(OC)c2)nc2c1CC[C@H]2c1ccc(F)cc1", "note": "[BMS-932481, (S)-7-(4-fluorophenyl)-N2-(3-methoxy-4-(3-methyl-1H-1,2,4-triazol-1-yl)phenyl)-N4-methyl-6,7-dihydro-5H-cyclopenta[d]pyrimidine-2,4-diamine]", "values": [{"measurement": "projected reduction of CSF Aβ42 from baseline", "setting": "brain Aβ42", "result": "≥ 50", "unit": "%"}, {"measurement": "effect on CSF Aβ39", "setting": "CSF Aβ peptides [1]", "result": "appeared to lower"}, {"measurement": "effect on shorter CSF fragments Aβ14, Aβ15, and Aβ34", "setting": "CSF Aβ peptides [1]", "result": "no effect"}, {"measurement": "degree of CSFAβ42 lowering, elderly versus young", "setting": "CSF Aβ peptides [1]; largely due to higher exposures in elderly", "result": "greater in elderly than in young"}, {"measurement": "Aβ42 and Aβ40 lowering in both the brain and CSF", "setting": "[2]", "result": "dose-dependent"}, {"measurement": "decrease of plasma Aβ40 levels", "setting": "[3]; MAD 50-mg dose, up to", "result": "40%–50"}, {"measurement": "plasma Aβ42 during the dosing period", "setting": "[3]; MAD 100- and 200-mg cohorts", "result": "below the limit of quantitation"}, {"measurement": "reduction of plasma Aβ42 levels", "setting": "[3]; MAD 200-mg cohort, day 35 (11 days after the last dose)", "result": 46, "unit": "%"}, {"measurement": "change in plasma total Aβ", "setting": "[3]; multiple dose cohorts", "result": "No changes"}, {"measurement": "effect on plasma Aβ42 and Aβ40", "setting": "[3]; multiple-dose administrations", "result": "dose-dependently decreased"}, {"measurement": "effect on CSF APL1β28 fragment", "setting": "CSF Aβ peptides [4]; MAD", "result": "No effects"}, {"measurement": "effect on CSF Aβ14 fragment", "setting": "CSF Aβ peptides [4]; MAD", "result": "No effects"}, {"measurement": "Mean decrease in CSF Aβ40, change from baseline", "setting": "CSF Aβ peptides [4]; MAD 50 mg, day 28", "result": "−36", "unit": "%"}, {"measurement": "Mean decrease in CSF Aβ42, change from baseline", "setting": "CSF Aβ peptides [4]; MAD 50 mg, day 28", "result": "−38", "unit": "%"}, {"measurement": "increase of CSF Aβ37, of baseline", "setting": "CSF Aβ peptides [4]; MAD 50 mg, day 28", "result": 292, "unit": "%"}, {"measurement": "Mean decrease in CSF Aβ40, change from baseline", "setting": "CSF Aβ peptides [4]; MAD 100 mg, day 28", "result": "−44", "unit": "%"}, {"measurement": "Mean decrease in CSF Aβ42, change from baseline", "setting": "CSF Aβ peptides [4]; MAD 100 mg, day 28", "result": "−46", "unit": "%"}, {"measurement": "increase of CSF Aβ37, of baseline", "setting": "CSF Aβ peptides [4]; MAD 100 mg, day 28", "result": 518, "unit": "%"}, {"measurement": "increase of CSF Aβ37, of baseline", "setting": "CSF Aβ peptides [4]; MAD 200 mg, 48, 72 or 96 hours after last dose", "result": "484%–545"}, {"measurement": "CSF Aβ40 and Aβ42 levels four days after the last day of dosing", "setting": "CSF Aβ peptides [4]; MAD 200 mg, 96 hours after last dose", "result": "still significantly reduced"}, {"measurement": "increase of CSF Aβ38", "setting": "CSF Aβ peptides [4]; MAD, 50 mg", "result": 20, "unit": "%"}, {"measurement": "increase of CSF Aβ38", "setting": "CSF Aβ peptides [4]; MAD, 100 mg", "result": 69, "unit": "%"}, {"measurement": "increase of CSF Aβ38", "setting": "CSF Aβ peptides [4]; MAD, 200 mg", "result": 68, "unit": "%"}, {"measurement": "CSF Aβ42/CSF Aβ40 ratio", "setting": "CSF Aβ peptides [4]; MAD, especially at the 200-mg dose", "result": "Trends in lowering"}, {"measurement": "effect on CSF AB17", "setting": "CSF Aβ peptides [4]; SAD and MAD (Supplemental Figs. 4C and 5F)", "result": "slight increases"}, {"measurement": "effect on total Aβ in CSF", "setting": "CSF Aβ peptides [4]; at higher dose levels", "result": "modest decreases"}, {"measurement": "IC50", "setting": "UGT1A1", "result": 1340, "unit": "nM"}, {"measurement": "higher Cmax in elderly than normal healthy young", "setting": "[5]; 900 mg single dose, range 3.4–4.3", "result": 3.8, "unit": "fold"}, {"measurement": "Between-subjects variability", "setting": "[5]; SAD", "result": "27%–83"}, {"measurement": "increase of AUC with famotidine (change in gastric pH)", "setting": "[5]; [6]", "result": "approximately 15%"}, {"measurement": "increase of Cmax with famotidine (change in gastric pH)", "setting": "[5]; [6]", "result": 60, "unit": "%"}, {"measurement": "Cmax", "setting": "[5]; both, 10 mg, SAD panel 1, 10 mg single dose", "result": 11, "unit": "ng/mL"}, {"measurement": "Cmax", "setting": "[5]; both, 30 mg, SAD panel 2, 30 mg single dose", "result": 49, "unit": "ng/mL"}, {"measurement": "AUC(0-t)", "setting": "[5]; [7]", "result": 8570, "unit": "ng·h/mL"}, {"measurement": "AUC(0-inf)", "setting": "[5]; [7]", "result": 8750, "unit": "ng·h/mL"}, {"measurement": "Cmax", "setting": "[5]; [7]", "result": 325, "unit": "ng/mL"}, {"measurement": "half-life", "setting": "[5]; both, 300 mg, t1/2 Mean (S.D.), SAD panel 4, 300 mg, fasted", "result": 20, "unit": "h"}, {"measurement": "AUC(0-t)", "setting": "[5]; [8]", "result": 134000, "unit": "ng·h/mL"}, {"measurement": "AUC(0-inf)", "setting": "[5]; [8]", "result": 156000, "unit": "ng·h/mL"}, {"measurement": "Cmax", "setting": "[5]; [8]", "result": 2870, "unit": "ng/mL"}, {"measurement": "half-life", "setting": "[5]; both, mean terminal half-life, SAD, healthy young participants", "result": "16 to 32", "unit": "h"}, {"measurement": "AUC(0-t)", "setting": "[5]; 900 mg, SAD panel 9, 900 mg", "result": 42600, "unit": "ng·h/mL"}, {"measurement": "Cmax", "setting": "[5]; 900 mg, SAD panel 9, 900 mg", "result": 876, "unit": "ng/mL"}, {"measurement": "half-life", "setting": "[5]; 900 mg, t1/2 Mean (S.D.), SAD panel 9, 900 mg", "result": 32, "unit": "h"}, {"measurement": "dose proportionality of plasma exposure", "setting": "[5]; single dose, 10 to 1200 mg, healthy young volunteers", "result": "dose proportional"}]}]}
